Reference: the RNAGym collection of RNA variant scans (doi:10.1002/anie.201605470)

B1: Osa-1-4 twister ribozyme (parent)
chain: CCGCCUAACACUGCCAAUGCCGGUCCCAAGCCCGGAUAAAAGUGGAGGGGGCGG

Variants of: B1
Assay: self-cleavage, relative activity (ratio to wild type); higher = more cleavage; co-transcriptional
Outline: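 A DNA template was synthesised for a 54-nucleotide twister ribozyme from Oryza sativa, with 97 % wild-type base and 1 % of each other base at each of the 48 positions downstream of the cleavage site. The ribozyme cleaved itself co-transcriptionally during 2 h of in vitro transcription at 37 °C. Reverse transcription with a template-switching oligonucleotide, PCR amplification and deep sequencing followed, and cleavage status came from reads with or without upstream sequence. Relative activity is the fraction cleaved normalised to wild type.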

| Variant | self-cleavage |
| --- | --- |
| CCGCCUAACUCUGCCAAUGCCGGUCCCAAGCCCGGGUAAAAGUGGAGGGGGCGG [A10U A36G] | 0.05 |
| CCGCCUAACGCUGCCAAUGCCGGUCCCAAGCCCGGAUAAAAGGGGAGGGGGCGG [A10G U43G] | 0.3 |
| CCGCCUAACGCUGCCAAUGCCGGUCCCAAGCCCGGAUAAAAGCGGAGGGGGCGG [A10G U43C] | 0.96 |
| CCGCCUAACGCUGCCAAUGCCGGUCCCAAGCCCGGAUAAAAGAGGAGGGGGCGG [A10G U43A] | 0.79 |
| CCGCCUAAGUCUGCCAAUGCCGGUCCCAAGCCCGGAUAAAAGUGGAGGGGGCGG [A10U C9G] | 0.07 |
| CCGCCUAAAUCUGCCAAUGCCGGUCCCAAGCCCGGAUAAAAGUGGAGGGGGCGG [A10U C9A] | 0.04 |
| CCGCCUAAUUCUGCCAAUGCCGGUCCCAAGCCCGGAUAAAAGUGGAGGGGGCGG [A10U C9U] | 0.05 |
| CCGCCUAACGCUGCCAAUGCCGGGCCCAAGCCCGGAUAAAAGUGGAGGGGGCGG [A10G U24G] | 0.04 |
| CCGCCUAACGCUGCCAAUGCCGGACCCAAGCCCGGAUAAAAGUGGAGGGGGCGG [A10G U24A] | 0.09 |
| CCGCCUAACGCUGCCAAUGCCGGCCCCAAGCCCGGAUAAAAGUGGAGGGGGCGG [A10G U24C] | 0.1 |
| CCGCCUAACUCUGCCUAUGCCGGUCCCAAGCCCGGAUAAAAGUGGAGGGGGCGG [A10U A16U] | 0.06 |
| CCGCCUAACUCUGCCCAUGCCGGUCCCAAGCCCGGAUAAAAGUGGAGGGGGCGG [A10U A16C] | 0.03 |
| CCGCCUAACUCUGCCGAUGCCGGUCCCAAGCCCGGAUAAAAGUGGAGGGGGCGG [A10U A16G] | 0.06 |
| CCGCCUAACUCUGCCAAUGCCGGUCCCAAGCCCGGAUAAUAGUGGAGGGGGCGG [A10U A40U] | 0.05 |
| CCGCCUAACUCUGCCAAUGCCGGUCCCAAGCCCGGAUAACAGUGGAGGGGGCGG [A10U A40C] | 0.01 |
| CCGCCUAACUCUGCCAAUGCCGGUCCCAAGCCCGGAUAAGAGUGGAGGGGGCGG [A10U A40G] | 0.05 |
| CCGCCUAACGCUGCCAAUGCCGGUCCCAAGCCCGGAUAAAAGUGGAGGGGGCGU [A10G G54U] | 0.89 |
| CCGCCUAACGCUGCCAAUGCCGGUCCCAAGCCCGGAUAAAAGUGGAGGGGGCGA [A10G G54A] | 0.9 |
| CCGCCUAACGCUGCCAAUGCCGGUCCCAAGCCCGGAUAAAAGUGGAGGGGGCGC [A10G G54C] | 0.85 |
| CCGCCUAACUGUGCCAAUGCCGGUCCCAAGCCCGGAUAAAAGUGGAGGGGGCGG [A10U C11G] | 0.03 |
| CCGCCUAACUUUGCCAAUGCCGGUCCCAAGCCCGGAUAAAAGUGGAGGGGGCGG [A10U C11U] | 0.05 |
| CCGCCUAACUAUGCCAAUGCCGGUCCCAAGCCCGGAUAAAAGUGGAGGGGGCGG [A10U C11A] | 0.04 |
| CCGCCUAACGCUGCCAAGGCCGGUCCCAAGCCCGGAUAAAAGUGGAGGGGGCGG [A10G U18G] | 0.66 |
| CCGCCUAACGCUGCCAACGCCGGUCCCAAGCCCGGAUAAAAGUGGAGGGGGCGG [A10G U18C] | 0.68 |
| CCGCCUAACGCUGCCAAAGCCGGUCCCAAGCCCGGAUAAAAGUGGAGGGGGCGG [A10G U18A] | 0.85 |

| Variant | self-cleavage |
| --- | --- |
| CCGCCUAACGCUGCCAAUGCCGGUCCCAAGCCCGGAUAAAAGUGAAGGGGGCGG [A10G G45A] | 0.17 |
| CCGCCUAACGCUGCCAAUGCCGGUCCCAAGCCCGGAUAAAAGUGUAGGGGGCGG [A10G G45U] | 0.1 |
| CCGCCUAACGCUGCCAAUGCCGGUCCCAAGCCCGGAUAAAAGUGCAGGGGGCGG [A10G G45C] | 0.06 |
| CCGCCUAACUCUGCCAAUGCCGGUCCCAAGCCCGGAUAAAAGUGGAGGGGGCGG [A10U] | 0.05 |
| CCGCCUAACGCUGCCAAUGCCGGUCCCAAGCCCGGAUAAAAGUUGAGGGGGCGG [A10G G44U] | 0.87 |
| CCGCCUAACGCUGCCAAUGCCGGUCCCAAGCCCGGAUAAAAGUAGAGGGGGCGG [A10G G44A] | 0.72 |
| CCGCCUAACGCUGCCAAUGCCGGUCCCAAGCCCGGAUAAAAGUCGAGGGGGCGG [A10G G44C] | 0.81 |
| CCGCCUAACGCUGCCAAUGCCGGUCCCAAGCCCGGAUAAAAGUGGAGGAGGCGG [A10G G49A] | 0.07 |
| CCGCCUAACGCUGCCAAUGCCGGUCCCAAGCCCGGAUAAAAGUGGAGGUGGCGG [A10G G49U] | 0.09 |
| CCGCCUAACGCUGCCAAUGCCGGUCCCAAGCCCGGAUAAAAGUGGAGGCGGCGG [A10G G49C] | 0.07 |
| CCGCCUAACUCUGGCAAUGCCGGUCCCAAGCCCGGAUAAAAGUGGAGGGGGCGG [A10U C14G] | 0.03 |
| CCGCCUAACUCUGACAAUGCCGGUCCCAAGCCCGGAUAAAAGUGGAGGGGGCGG [A10U C14A] | 0.02 |
| CCGCCUAACUCUGCCAAUGCCGGUCCCAUGCCCGGAUAAAAGUGGAGGGGGCGG [A10U A29U] | 0.03 |
| CCGCCUAACUCUGCCAAUGCCGGUCCCACGCCCGGAUAAAAGUGGAGGGGGCGG [A10U A29C] | 0.01 |
| CCGCCUAACUCUGCCAAUGCCGGUCCCAGGCCCGGAUAAAAGUGGAGGGGGCGG [A10U A29G] | 0.03 |
| CCGCCUAACUCUGCCAAUGCCGGUCCCAAGCCCGGAUGAAAGUGGAGGGGGCGG [A10U A38G] | 0.07 |
| CCGCCUAACUCUGCCAAUGCCGGUCCCAAGCCCGGAUCAAAGUGGAGGGGGCGG [A10U A38C] | 0.06 |
| CCGCCUAACUCUGCCAAUGCCGGUCCCAAGCCCGGAUUAAAGUGGAGGGGGCGG [A10U A38U] | 0.05 |
| CCGCCUAACGCGGCCAAUGCCGGUCCCAAGCCCGGAUAAAAGUGGAGGGGGCGG [A10G U12G] | 0.2 |
| CCGCCUAACGCCGCCAAUGCCGGUCCCAAGCCCGGAUAAAAGUGGAGGGGGCGG [A10G U12C] | 0.12 |
| CCGCCUAACGCAGCCAAUGCCGGUCCCAAGCCCGGAUAAAAGUGGAGGGGGCGG [A10G U12A] | 0.21 |
| CCGCCUAACGCUGCCAAUGCCGGUCCCAAGCCCGGAUAAAAGUGGAGGGGGCAG [A10G G53A] | 0.41 |
| CCGCCUAACGCUGCCAAUGCCGGUCCCAAGCCCGGAUAAAAGUGGAGGGGGCUG [A10G G53U] | 0.22 |
| CCGCCUAACGCUGCCAAUGCCGGUCCCAAGCCCGGAUAAAAGUGGAGGGGGCCG [A10G G53C] | 0.07 |
